Measurements as given in ChEMBL document CHEMBL4619797, “Antiglioma Activity of Aryl and Amido-Aryl Acetamidine Derivatives Targeting iNOS: Synthesis and Biological Evaluation” (ACS Med Chem Lett, 2020).
Calls of active or inactive are those of the source. The rule behind the calls is not given here.

Tests used:
Nitric oxide synthase 1 [1] = molecular target: T1, Nitric oxide synthase 1 (Homo sapiens, UniProt P29475); test: Inhibition of recombinant human nNOS expressed in Escherichia coli at 1 uM using L-arginine as substrate preincubated for 15 mins followed by NADPH addition and measured after 20 mins by OPA/NAC reagent based HPLC-fluorimetric analysis relative to control
T1 sequence (P29475 whole entry): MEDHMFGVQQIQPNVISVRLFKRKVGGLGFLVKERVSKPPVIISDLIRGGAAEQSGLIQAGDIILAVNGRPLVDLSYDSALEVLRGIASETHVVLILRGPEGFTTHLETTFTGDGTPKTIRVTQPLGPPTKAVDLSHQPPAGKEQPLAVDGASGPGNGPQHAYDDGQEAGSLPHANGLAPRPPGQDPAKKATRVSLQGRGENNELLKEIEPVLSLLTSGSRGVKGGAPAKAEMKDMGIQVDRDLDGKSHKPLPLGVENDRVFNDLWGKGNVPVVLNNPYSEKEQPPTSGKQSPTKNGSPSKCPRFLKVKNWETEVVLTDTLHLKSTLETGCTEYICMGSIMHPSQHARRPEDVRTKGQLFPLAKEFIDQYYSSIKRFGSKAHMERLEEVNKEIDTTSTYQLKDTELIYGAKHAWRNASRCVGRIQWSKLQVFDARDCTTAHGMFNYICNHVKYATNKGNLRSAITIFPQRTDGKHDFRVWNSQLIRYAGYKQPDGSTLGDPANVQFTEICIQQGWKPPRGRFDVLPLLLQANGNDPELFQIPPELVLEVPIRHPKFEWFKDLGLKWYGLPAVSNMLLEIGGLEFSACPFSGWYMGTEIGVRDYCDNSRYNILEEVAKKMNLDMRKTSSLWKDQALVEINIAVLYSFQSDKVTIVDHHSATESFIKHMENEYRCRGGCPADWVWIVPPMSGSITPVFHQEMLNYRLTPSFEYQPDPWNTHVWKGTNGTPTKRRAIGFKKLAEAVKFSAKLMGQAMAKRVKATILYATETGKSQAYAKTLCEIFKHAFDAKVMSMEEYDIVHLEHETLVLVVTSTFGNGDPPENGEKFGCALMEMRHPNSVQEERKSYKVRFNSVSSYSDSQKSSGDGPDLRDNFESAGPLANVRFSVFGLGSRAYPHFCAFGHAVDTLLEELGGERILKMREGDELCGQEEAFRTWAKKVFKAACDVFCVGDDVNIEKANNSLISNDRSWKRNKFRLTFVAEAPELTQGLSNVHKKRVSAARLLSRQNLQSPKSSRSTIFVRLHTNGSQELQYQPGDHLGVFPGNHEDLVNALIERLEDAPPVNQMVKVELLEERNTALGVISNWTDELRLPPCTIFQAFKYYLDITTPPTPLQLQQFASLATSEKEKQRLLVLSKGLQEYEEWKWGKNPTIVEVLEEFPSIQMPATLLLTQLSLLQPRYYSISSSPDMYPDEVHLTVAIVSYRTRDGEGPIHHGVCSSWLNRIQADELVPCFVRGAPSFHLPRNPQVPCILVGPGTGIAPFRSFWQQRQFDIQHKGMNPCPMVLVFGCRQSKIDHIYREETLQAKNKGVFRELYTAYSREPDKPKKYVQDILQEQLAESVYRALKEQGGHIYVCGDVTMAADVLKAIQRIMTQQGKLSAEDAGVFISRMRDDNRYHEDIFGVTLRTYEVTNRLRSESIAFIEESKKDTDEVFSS
Summary of the method: (§1)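 Primary screen: percent inhibition of iNOS and nNOS measured at 1 μM compound; mean ± SD of triplicate experiments.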

[2] = molecular target: T2, Nitric oxide synthase 3 (Homo sapiens) (UniProt P29474); test: Inhibition of human eNOS at 10 uM using L-arginine as substrate preincubated for 15 mins followed by NADPH addition and measured after 20 mins by OPA/NAC reagent based HPLC-fluorimetric analysis relative to control
T2 sequence (whole entry): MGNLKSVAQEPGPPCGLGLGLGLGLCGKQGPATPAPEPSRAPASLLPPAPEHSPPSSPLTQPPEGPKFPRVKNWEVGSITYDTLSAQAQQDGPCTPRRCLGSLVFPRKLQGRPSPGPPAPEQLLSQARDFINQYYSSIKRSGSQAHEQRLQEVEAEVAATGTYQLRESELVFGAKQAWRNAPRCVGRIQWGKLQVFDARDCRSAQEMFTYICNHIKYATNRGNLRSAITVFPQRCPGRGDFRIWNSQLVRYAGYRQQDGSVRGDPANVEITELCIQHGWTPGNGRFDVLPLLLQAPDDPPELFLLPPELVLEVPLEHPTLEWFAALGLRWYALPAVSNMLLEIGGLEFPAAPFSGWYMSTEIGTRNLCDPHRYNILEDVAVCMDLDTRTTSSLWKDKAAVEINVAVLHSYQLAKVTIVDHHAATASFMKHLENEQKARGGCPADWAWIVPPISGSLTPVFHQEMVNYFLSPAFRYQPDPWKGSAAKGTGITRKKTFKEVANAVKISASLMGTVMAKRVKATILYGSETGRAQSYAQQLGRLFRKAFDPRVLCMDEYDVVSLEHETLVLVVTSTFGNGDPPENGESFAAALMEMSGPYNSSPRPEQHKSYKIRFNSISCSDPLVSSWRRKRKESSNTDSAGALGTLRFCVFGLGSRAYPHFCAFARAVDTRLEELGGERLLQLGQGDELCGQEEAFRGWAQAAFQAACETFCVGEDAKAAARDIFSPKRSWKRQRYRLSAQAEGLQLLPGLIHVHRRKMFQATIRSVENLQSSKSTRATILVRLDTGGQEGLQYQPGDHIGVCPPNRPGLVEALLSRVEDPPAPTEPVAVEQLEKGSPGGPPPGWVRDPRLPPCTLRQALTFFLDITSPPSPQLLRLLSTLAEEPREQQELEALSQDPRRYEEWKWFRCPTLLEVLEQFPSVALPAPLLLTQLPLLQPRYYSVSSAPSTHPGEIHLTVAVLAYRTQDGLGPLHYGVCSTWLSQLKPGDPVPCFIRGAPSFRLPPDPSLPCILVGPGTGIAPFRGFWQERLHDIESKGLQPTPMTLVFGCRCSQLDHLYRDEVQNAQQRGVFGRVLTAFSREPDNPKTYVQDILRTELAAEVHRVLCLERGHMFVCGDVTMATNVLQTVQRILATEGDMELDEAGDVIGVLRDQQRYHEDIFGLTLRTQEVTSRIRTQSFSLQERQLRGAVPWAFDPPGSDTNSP
Summary of the method: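 eNOS percent inhibition screened at 10 μM compound; mean ± SD of triplicate experiments.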

[3] = molecular target: T3, Nitric oxide synthase, inducible (Homo sapiens, UniProt P35228); test: Inhibition of recombinant N-terminal His-tagged human iNOS expressed in Escherichia coli at 1 uM using L-arginine as substrate preincubated for 15 mins followed by NADPH addition and measured after 20 mins by OPA/NAC reagent based HPLC-fluorimetric analysis relative to control; summary of the method: as §1
T3 sequence (P35228 whole entry): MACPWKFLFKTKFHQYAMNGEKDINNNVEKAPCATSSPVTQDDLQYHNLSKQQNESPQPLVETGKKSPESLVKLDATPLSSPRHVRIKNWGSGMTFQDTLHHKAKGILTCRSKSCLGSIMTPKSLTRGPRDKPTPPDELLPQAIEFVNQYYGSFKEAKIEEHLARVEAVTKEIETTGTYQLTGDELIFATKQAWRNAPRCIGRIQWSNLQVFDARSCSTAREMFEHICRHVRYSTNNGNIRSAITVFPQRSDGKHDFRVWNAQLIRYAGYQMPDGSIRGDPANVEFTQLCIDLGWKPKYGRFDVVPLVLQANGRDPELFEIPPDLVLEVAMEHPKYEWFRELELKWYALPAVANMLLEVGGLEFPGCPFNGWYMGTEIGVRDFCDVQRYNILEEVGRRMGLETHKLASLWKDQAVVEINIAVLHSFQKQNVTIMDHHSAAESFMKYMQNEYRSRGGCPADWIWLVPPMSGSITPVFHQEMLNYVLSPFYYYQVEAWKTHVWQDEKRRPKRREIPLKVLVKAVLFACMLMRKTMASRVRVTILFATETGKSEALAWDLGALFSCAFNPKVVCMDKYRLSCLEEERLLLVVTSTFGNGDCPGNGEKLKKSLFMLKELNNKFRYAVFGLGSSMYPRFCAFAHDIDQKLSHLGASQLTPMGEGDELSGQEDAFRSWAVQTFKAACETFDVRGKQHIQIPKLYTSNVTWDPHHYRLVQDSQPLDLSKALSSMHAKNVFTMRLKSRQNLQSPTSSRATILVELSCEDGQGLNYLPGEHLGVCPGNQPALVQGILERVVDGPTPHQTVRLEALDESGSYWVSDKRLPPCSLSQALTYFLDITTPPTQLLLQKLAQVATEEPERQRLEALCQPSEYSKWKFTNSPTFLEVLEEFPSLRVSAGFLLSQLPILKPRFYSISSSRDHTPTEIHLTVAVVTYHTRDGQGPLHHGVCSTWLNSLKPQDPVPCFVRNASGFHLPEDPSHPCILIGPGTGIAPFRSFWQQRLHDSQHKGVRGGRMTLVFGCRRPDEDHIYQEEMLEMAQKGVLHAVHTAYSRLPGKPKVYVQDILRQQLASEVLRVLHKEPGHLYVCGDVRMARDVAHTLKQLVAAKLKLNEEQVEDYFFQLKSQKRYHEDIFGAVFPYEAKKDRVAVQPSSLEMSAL

C6 [4] = test: Antiproliferative activity against rat C6 cells assessed as inhibition of cell proliferation at 500 uM after 24 hrs by MTT assay; type: functional, cell-based
Summary of the method: (§2)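 C6 rat glioma cells exposed 24 h to increasing concentrations (0–1500 μM); metabolic activity by MTT, expressed as percent of untreated cultures (100%); means ± SD of three replicates.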

[5] = molecular target: T3, Nitric oxide synthase, inducible; test: Inhibition of recombinant N-terminal His-tagged human iNOS expressed in Escherichia coli using L-arginine as substrate preincubated for 15 mins followed by NADPH addition and measured after 20 mins by OPA/NAC reagent based HPLC-fluorimetric analysis
Summary of the method: (§3)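 IC50 against human iNOS, nNOS and eNOS from experiments in triplicate at seven different concentrations; mean ± SD reported.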

C6 [6] = test: Antiproliferative activity against rat C6 cells assessed as inhibition of cell proliferation at 500 uM after 24 hrs by MTT assay relative to control; type: functional; conditions: C6, 24 h; summary of the method: as §2
C6 [7] = test: Antiproliferative activity against rat C6 cells assessed as increase in LDH release after 24 hrs by CytoTox 96 Non-Radioactive assay; type: functional, cell-based
C6 [8] = test: Antiproliferative activity against rat C6 cells assessed as LDH release at 500 to 1000 uM after 24 hrs by CytoTox 96 Non-Radioactive assay (reference value: 13.49%); type: functional
C6 [9] = test: Antiproliferative activity against rat C6 cells assessed as reduction in cell metabolic activity after 24 hrs by MTT assay; type: functional, cell-based; summary of the method: as §2
Nitric oxide synthase 3 = molecular target: T4, Nitric oxide synthase 3 (Homo sapiens, UniProt P29474); test: Inhibition of human eNOS using L-argininge as substrate preincubated for 15 mins followed by NADPH addition and measured after 20 mins by OPA/NAC reagent based HPLC analysis; summary of the method: as §3
T4 sequence (P29474 whole entry): T2 sequence (whole entry)

C6 [10] = test: Antiproliferative activity against rat C6 cells assessed as cell metabolic activity at 1500 uM after 24 hrs by MTT assay relative to control; type: functional; summary of the method: as §2
C6 [11] = test: Antiproliferative activity against rat C6 cells assessed as LDH release at 250 uM after 24 hrs by CytoTox 96 Non-Radioactive assay (reference value: 13.49%); type: functional
[12] = molecular target: Nitric oxide sythases; iNOS & nNOS (Homo sapiens) (UniProt P29475+P35228); test: Selectivity index, ratio of IC50 for recombinant human nNOS expressed in Escherichia coli to IC50 for recombinant N-terminal His-tagged human iNOS expressed in Escherichia coli
Sequence of Nitric oxide sythases; iNOS & nNOS (Homo sapiens) (P29475 whole entry, looked up): as the sequence (P29475 whole entry) above
Sequence of Nitric oxide sythases; iNOS & nNOS (Homo sapiens) (P35228 whole entry, looked up): as the sequence (P35228 whole entry) above
Summary of the method: (§4)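 Ratio of IC50 values for human eNOS or nNOS to that for human iNOS, each IC50 from triplicate runs at seven concentrations.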

Homo sapiens = organism: Homo sapiens; test: Selectivity index, ratio of IC50 for recombinant human eNOS to IC50 for recombinant N-terminal His-tagged human iNOS expressed in Escherichia coli; summary of the method: as §4
C6 [13] = test: Antiproliferative activity against rat C6 cells assessed as cell metabolic activity at 50 uM after 24 hrs by MTT assay relative to control; type: functional; summary of the method: as §2
C6 [14] = test: Antiproliferative activity against rat C6 cells assessed as cell metabolic activity at 750 uM after 24 hrs by MTT assay relative to control; type: functional; summary of the method: as §2
C6 [15] = test: Antiproliferative activity against rat C6 cells assessed as cell metabolic activity at 1000 uM after 24 hrs by MTT assay relative to control; type: functional; summary of the method: as §2
[16] = Cytotoxicity against rat CTX/TNA2 cells assessed as reduction in cell metabolic activity at 1500 uM after 24 hrs by MTT assay; type: ADME, cell-based
Summary of the method: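 Rat astrocytes (CTX) exposed 24 h to increasing concentrations up to 1500 μM; metabolic activity by MTT, expressed as percent of untreated (0 μM) cultures set at 100%; means ± SD of three replicates.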

Nitric oxide synthase 1 [17] = molecular target: T1, Nitric oxide synthase 1; test: Inhibition of recombinant human nNOS expressed in Escherichia coli using L-arginine as substrate preincubated for 15 mins followed by NADPH addition and measured after 20 mins by OPA/NAC reagent based HPLC-fluorimetric analysis; summary of the method: as §3

| Structure (SMILES) | inhibition (Nitric oxide synthase 1 [1]) [%] | inhibition [2] [%] | inhibition [3] [%] | also measured |
| --- | --- | --- | --- | --- |
| CC(=N)NCc1cccc(CNC(=O)C2CCCN2)c1 (stereo not drawn) | – | – | – | Activity (C6 [4]): inactive |
| CC(=N)NCc1cccc(CN)c1 | – | – | – | Activity (C6 [4]): inactive |
| CC(N)C(=O)Cc1cn[nH]c1 (stereo not drawn) | – | – | – | IC50 [5]: 681 nM |
| CC(=N)Nc1ccc(F)cc1 | 10 | 0 | 85 | – |
| Cn1nnc2c(C(N)=O)ncn2c1=O [TEMOZOLOMIDE] | – | – | – | inhibition at 500 µM (C6 [6]): 12% |
| CC(=N)Nc1nc(-c2ccccc2)cs1 | 2 | 14 | 100 | – |
| CC(=N)Nc1nc(-c2ccc(Cl)cc2)cs1 | 13 | 4 | 100 | – |
| CC(=N)NCc1cccc(CNC(=O)CCC(=O)O)c1 | – | – | – | IC50 [5]: 428 nM |

More lines, main results first:

| inhibition (Nitric oxide synthase 1 [1]) [%] | inhibition [2] [%] | inhibition [3] [%] | Structure (SMILES) | also measured |
| --- | --- | --- | --- | --- |
| 0 | 4 | 70 | CC(=N)NCc1ccc(C(=O)O)cc1 | – |
| 14 | 62 | 86 | CC(=N)Nc1ccc(C(=O)O)cc1 | – |
| 0 | 0 | 100 | CC(=N)NCc1ccc(C(=O)Nc2nccs2)cc1 | – |
| 47 | 3 | 81 | CC(=N)Nc1ccc(S(=O)(=O)Nc2nccs2)cc1 | – |
| 96 | 0 | 84 | CC(=N)Nc1ccc(C(=O)Nc2nccs2)cc1 | – |
| 97 | 0 | 87 | CC(=N)NCc1ccc(C(=O)Nc2ccc(F)cc2)cc1 | – |
| 0 | 5 | 93 | CC(=N)NCc1ccc(F)cc1 | – |
| 0 | 0 | 100 | Br.CC(=N)Nc1ccc(C(=O)Nc2ccc(F)cc2)cc1 | Activity (C6 [7]): Dose-dependent effect; Activity (C6 [8]): 27%; Activity (C6 [9]): Dose-dependent effect; IC50 (Nitric oxide synthase 3): > 10000 nM; inhibition at 500 µM (C6 [6]): 31%; Activity (C6 [10]): 64.42%; IC50 [5]: 11 nM; Activity (C6 [11]): 22.48%; Ratio IC50 [12]: 563; Ratio IC50 (Homo sapiens): > 900; Activity (C6 [13]): 86.45%; Activity (C6 [14]): 64.86%; Activity (C6 [15]): 65.22%; Activity [16]: Toxic; IC50 (Nitric oxide synthase 1 [17]): 6200 nM |
